ChEMBL document CHEMBL3112518, “Design, synthesis and anticancer activity evaluation of novel C14 heterocycle substituted epi-triptolide” (Eur J Med Chem, 2014)

How the values were obtained:
PC-3 = experiment: Cytotoxicity against human PC3 cells after 72 hrs by sulforhodamine B assay; type: functional, cell-based; settings: PC-3, 72 h
Method in brief: (§1)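 Cells in 96-well plates were exposed in triplicate to a concentration gradient of each agent at 37 °C for 72 h, and growth was then measured by sulforhodamine B staining. IC50 is the concentration giving 50% growth inhibition relative to untreated control cells, calculated by the logit method.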

SK-OV-3 = experiment: Cytotoxicity against human SKOV3 cells after 72 hrs by sulforhodamine B assay; type: functional, cell-based; settings: SK-OV-3, 72 h; method in brief: as §1

Compound | IC50 (PC-3) [nM] | IC50 (SK-OV-3) [nM]
CC(C)[C@]12O[C@H]1[C@@H]1O[C@]13[C@]1(O[C@H]1C[C@H]1C4=C(CC[C@@]13C)C(=O)OC4)[C@]21CN(c2ccc3c(cnn3CCN3CCOCC3)c2)CO1 | 253 | 152
CC(C)[C@]12O[C@H]1[C@@H]1O[C@]13[C@]1(O[C@H]1C[C@H]1C4=C(CC[C@@]13C)C(=O)OC4)[C@]2(O)Cn1cc(C2CC2)nn1 | > 10000 | > 10000
COC(=O)c1cn(C[C@@]2(O)[C@]34O[C@H]3C[C@H]3C5=C(CC[C@]3(C)[C@@]43O[C@H]3[C@@H]3O[C@@]32C(C)C)C(=O)OC5)nn1 | > 10000 | > 10000
CC(C)[C@]12O[C@H]1[C@@H]1O[C@]13[C@]1(O[C@H]1C[C@H]1C4=C(CC[C@@]13C)C(=O)OC4)[C@]2(O)Cn1cc(-c2ccccc2)nn1 | > 10000 | > 10000
CC(C)[C@]12O[C@H]1[C@@H]1O[C@]13[C@]1(O[C@H]1C[C@H]1C4=C(CC[C@@]13C)C(=O)OC4)[C@]2(O)CNc1cccnc1 | 2810 | 745
CC(C)[C@]12O[C@H]1[C@@H]1O[C@]13[C@]1(O[C@H]1C[C@H]1C4=C(CC[C@@]13C)C(=O)OC4)[C@]2(O)CNc1cccc2[nH]ccc12 | 97.8 | 53.8
CC(C)[C@]12O[C@H]1[C@@H]1O[C@]13[C@]1(O[C@H]1C[C@H]1C4=C(CC[C@@]13C)C(=O)OC4)[C@]2(O)CNc1ccc2[nH]ncc2c1 | 25.3 | 17.4
CC(C)[C@]12O[C@H]1[C@@H]1O[C@]13[C@]1(O[C@H]1C[C@H]1C4=C(CC[C@@]13C)C(=O)OC4)[C@]2(O)CNc1ccc2cn[nH]c2c1 | 188 | 49
CC(C)[C@]12O[C@H]1[C@@H]1O[C@]13[C@]1(O[C@H]1C[C@H]1C4=C(CC[C@@]13C)C(=O)OC4)[C@]2(O)CNc1ccc2c(cnn2C)c1 | 132 | 15
CC(C)[C@]12O[C@H]1[C@@H]1O[C@]13[C@]1(O[C@H]1C[C@H]1C4=C(CC[C@@]13C)C(=O)OC4)[C@]2(O)CNc1ccc2nn(C)cc2c1 | 97 | 22.3
COC(=O)n1ncc2cc(NC[C@@]3(O)[C@]45O[C@H]4C[C@H]4C6=C(CC[C@]4(C)[C@@]54O[C@H]4[C@@H]4O[C@@]43C(C)C)C(=O)OC6)ccc21 | 188 | 102
COC(=O)c1n[nH]c2ccc(NC[C@@]3(O)[C@]45O[C@H]4C[C@H]4C6=C(CC[C@]4(C)[C@@]54O[C@H]4[C@@H]4O[C@@]43C(C)C)C(=O)OC6)cc12 | 264 | 35.8
CC(C)[C@]12O[C@H]1[C@@H]1O[C@]13[C@]1(O[C@H]1C[C@H]1C4=C(CC[C@@]13C)C(=O)OC4)[C@]2(O)CNc1ccc2c(cnn2CCN2CCOCC2)c1 | 36.6 | 36.4
CC(C)[C@]12O[C@H]1[C@@H]1O[C@]13[C@]1(O[C@H]1C[C@H]1C4=C(CC[C@@]13C)C(=O)OC4)[C@]2(O)CNc1ccc2nn(CCN3CCOCC3)cc2c1 | 40.8 | 77
CC(C)[C@]12O[C@H]1[C@@H]1O[C@]13[C@]1(O[C@H]1C[C@H]1C4=C(CC[C@@]13C)C(=O)OC4)[C@]2(O)CNc1ccc2nn(CCN3CCCCC3)cc2c1 | 66.1 | 99
CC(C)[C@]12O[C@H]1[C@@H]1O[C@]13[C@]1(O[C@H]1C[C@H]1C4=C(CC[C@@]13C)C(=O)OC4)[C@]2(O)CNc1ccc2c(c1)CC(=O)N2 | 54.1 | 38.4
CC(C)[C@]12O[C@H]1[C@@H]1O[C@]13[C@]1(O[C@H]1C[C@H]1C4=C(CC[C@@]13C)C(=O)OC4)[C@]2(O)CNc1ccc2c(c1)C(C)(C)C(=O)N2C | 84.9 | 11.7
CC(C)[C@]12O[C@H]1[C@@H]1O[C@]13[C@]1(O[C@H]1C[C@H]1C4=C(CC[C@@]13C)C(=O)OC4)[C@]2(O)CNc1ccc2ncccc2c1 | 452 | 85
CC(C)[C@]12O[C@H]1[C@@H]1O[C@]13[C@]1(O[C@H]1C[C@H]1C4=C(CC[C@@]13C)C(=O)OC4)[C@]2(O)CNc1ccc2nccnc2c1 | 157 | 369
CC(C)[C@]12O[C@H]1[C@@H]1O[C@]13[C@]1(O[C@H]1C[C@H]1C4=C(CC[C@@]13C)C(=O)OC4)[C@]2(O)CNc1ccc2ncncc2c1 | 781 | 274
CC(C)[C@]12O[C@H]1[C@@H]1O[C@]13[C@]1(O[C@H]1C[C@H]1C4=C(CC[C@@]13C)C(=O)OC4)[C@]2(O)CNc1ccc2oc(=O)ccc2c1 | 353 | 87.2
CC(C)[C@]12O[C@H]1[C@@H]1O[C@]13[C@]1(O[C@H]1C[C@H]1C4=C(CC[C@@]13C)C(=O)OC4)[C@]2(O)CNc1ccc2occc(=O)c2c1 | 341 | 368
CC(C)[C@]12O[C@H]1[C@@H]1O[C@]13[C@]1(O[C@H]1C[C@H]1C4=C(CC[C@@]13C)C(=O)OC4)[C@]2(O)CNc1ccc2c(c1)C(=O)CCO2 | 172 | 32.1
CC(C)[C@]12O[C@H]1[C@@H]1O[C@]13[C@]1(O[C@H]1C[C@H]1C4=C(CC[C@@]13C)C(=O)OC4)[C@]2(O)CNc1ccc2c(c1)CC(=O)O2 | 67.9 | 12.5
CC(C)[C@]12O[C@H]1[C@@H]1O[C@]13[C@]1(O[C@H]1C[C@H]1C4=C(CC[C@@]13C)C(=O)OC4)[C@]21CN(c2ccc3c(cnn3C)c2)CO1 | 365 | 79.7
CC(C)[C@]12O[C@H]1[C@@H]1O[C@]13[C@]1(O[C@H]1C[C@H]1C4=C(CC[C@@]13C)C(=O)OC4)[C@H]2O [EPITRIPTOIIDE] | 1320 | 
